Reference: ChEMBL document CHEMBL2177004, “Synthesis and SAR of b-annulated 1,4-dihydropyridines define cardiomyogenic compounds as novel inhibitors of TGFβ signaling” (J Med Chem, 2012)
Calls of active or inactive are those of the source. The rule behind the calls is not given here.

How the values were obtained:
[1] = target: T1, Activin receptor type-1C (Homo sapiens) (UniProt Q8NER5); conditions: 2.5 uM
T1 sequence (whole entry): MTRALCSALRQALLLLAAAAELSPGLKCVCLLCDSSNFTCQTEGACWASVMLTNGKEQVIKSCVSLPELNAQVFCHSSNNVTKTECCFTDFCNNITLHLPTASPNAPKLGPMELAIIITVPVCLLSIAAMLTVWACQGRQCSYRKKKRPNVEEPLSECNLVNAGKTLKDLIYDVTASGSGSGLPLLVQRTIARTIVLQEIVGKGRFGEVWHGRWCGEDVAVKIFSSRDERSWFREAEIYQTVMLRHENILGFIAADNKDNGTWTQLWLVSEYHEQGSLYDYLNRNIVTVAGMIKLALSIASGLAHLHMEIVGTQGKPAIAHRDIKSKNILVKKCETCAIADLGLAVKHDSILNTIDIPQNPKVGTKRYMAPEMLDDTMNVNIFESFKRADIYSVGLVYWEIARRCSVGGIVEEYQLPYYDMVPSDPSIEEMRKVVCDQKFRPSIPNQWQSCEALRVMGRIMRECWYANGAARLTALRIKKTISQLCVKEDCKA

[2] = target: T2, Activin receptor type-1B (Homo sapiens) (UniProt P36896); conditions: 2.5 uM
T2 sequence (whole entry): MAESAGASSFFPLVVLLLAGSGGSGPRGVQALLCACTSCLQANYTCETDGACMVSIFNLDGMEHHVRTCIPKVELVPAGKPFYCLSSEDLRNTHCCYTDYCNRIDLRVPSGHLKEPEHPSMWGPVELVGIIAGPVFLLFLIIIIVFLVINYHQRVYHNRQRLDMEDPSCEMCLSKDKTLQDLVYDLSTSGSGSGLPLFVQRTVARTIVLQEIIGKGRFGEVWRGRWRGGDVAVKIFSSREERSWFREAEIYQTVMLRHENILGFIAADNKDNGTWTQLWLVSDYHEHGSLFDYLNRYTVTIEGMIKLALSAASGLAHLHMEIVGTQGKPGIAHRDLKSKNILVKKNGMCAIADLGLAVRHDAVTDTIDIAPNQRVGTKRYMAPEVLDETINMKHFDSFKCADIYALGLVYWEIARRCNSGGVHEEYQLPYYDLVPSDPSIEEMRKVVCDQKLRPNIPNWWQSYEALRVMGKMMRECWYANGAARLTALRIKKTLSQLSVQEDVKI

TGF-beta receptor type-2 = TGF-beta receptor type-2 (Homo sapiens, UniProt P37173); assay: Inhibition of TGBR2 signaling in human HEK293T cells assessed as inhibition of SMAD activation after 2 to 22 hrs by dual Luciferase Assay; format: cell-based, HEK-293T
Chain of TGF-beta receptor type-2 (P37173 whole entry): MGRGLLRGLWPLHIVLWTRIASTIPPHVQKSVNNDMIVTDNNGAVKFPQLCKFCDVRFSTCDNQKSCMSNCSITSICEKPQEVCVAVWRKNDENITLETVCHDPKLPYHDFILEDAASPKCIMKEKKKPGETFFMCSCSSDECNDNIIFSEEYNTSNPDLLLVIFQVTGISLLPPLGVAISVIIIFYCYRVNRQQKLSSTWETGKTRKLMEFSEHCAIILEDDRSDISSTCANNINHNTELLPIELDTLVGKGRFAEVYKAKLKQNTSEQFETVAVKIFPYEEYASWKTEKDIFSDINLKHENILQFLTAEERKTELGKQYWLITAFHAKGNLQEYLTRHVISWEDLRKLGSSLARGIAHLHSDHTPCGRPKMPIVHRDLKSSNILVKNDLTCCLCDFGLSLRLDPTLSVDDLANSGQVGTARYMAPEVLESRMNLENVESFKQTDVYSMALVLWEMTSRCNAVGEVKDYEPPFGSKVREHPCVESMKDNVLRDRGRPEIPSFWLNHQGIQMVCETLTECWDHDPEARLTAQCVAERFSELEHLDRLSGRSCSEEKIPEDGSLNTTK

HEK-293T = assay: Inhibition of Activin receptor signaling in activin A-stimulated human HEK293T cells assessed as inhibition of SMAD activation at 2.5 uM after 2 to 22 hrs by dual Luciferase Assay; format: cell-based
In short: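 HEK-293T cells bulk co-transfected with an SBE-4–firefly luciferase reporter and a TK-driven Renilla plasmid for normalization, in DMEM with 2% FBS. After 12–14 h, cells were replated at 25,000/well in DMEM with 1% FBS and rested 2 h. Compound was then added with Activin A (10 ng/mL) for 20–22 h. Dual luciferase read-out was compared with DMSO, run in triplicate, with ≥2 independent experiments.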

[3] = Inhibition of calcium transients in mouse HL-1 cells after 10 mins using Fluo-4 by fluorescene assay; format: functional
In short: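 HL-1 murine atrial cells plated at 25,000/well on gelatin (0.02%)/fibronectin (5 μg/mL) in Claycomb medium with 10% FBS and 0.1 mM norepinephrine. Loaded with Hoechst 33342 and Fluo-4 for 30 min at 37 °C, then 30 min at room temperature. Washed with Tyrode's (pH 7.4); compound in Tyrode's 10 min at room temperature. 10 s videos at 33 frames/s; kinetic parameters from image analysis.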

CGR8 [4] = assay: Promotion of cardiogenesis in mouse CGR8 cells carrying Myh6-GFP compound treated at 2.5 uM on days 3 to 5 measured on day 10 post differentiation by GFP reporter assay; format: functional, cell-based
In short: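 CGR8 mESCs carrying a Myh6 (α-MHC)-GFP reporter seeded in LIF-free high-glucose DMEM with 10% FBS to differentiate. Compound given on days 3–5; α-MHC-GFP fluorescence quantified by high-content imaging on day 10. Data normalized at lower concentrations.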

J1 (Mus musculus) = assay: Inhibition of mesoderm formation in mouse J1 cells carrying brachyury/T-GFP compound treated on day 1 measured on day 4 of differentiation by flow cytometry
CGR8 [5] = assay: Inhibition of cardiogenesis in mouse CGR8 cells carrying Myh6-GFP compound treated at high concentration on days 3 to 5 measured on day 10 post differentiation by GFP reporter assay; format: functional, cell-based
In short: (§1)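 Differentiation used CGR8 mESCs carrying a Myh6 (α-MHC)-GFP reporter, seeded in LIF-free high-glucose DMEM with 10% FBS. Compound was given on days 3–5 of differentiation. α-MHC-GFP fluorescence was quantified by high-content imaging on day 10, and data were normalized.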

CGR8 [6] = assay: Promotion of cardiogenesis in mouse CGR8 cells carrying Myh6-GFP compound treated at 5 uM on days 3 to 5 measured on day 10 post differentiation by GFP reporter assay; format: functional, cell-based
In short: as §1

CGR8 [7] = assay: Promotion of cardiogenesis in mouse CGR8 cells carrying Myh6-GFP compound treated at 1 to 5 uM on days 3 to 5 measured on day 10 post differentiation by GFP reporter assay; format: functional, cell-based
In short: as §1

SMILES | inhibition (HEK-293T) | inhibition (INH) [3] | inhibition (J1 (Mus musculus)) | also measured
NC(=O)c1ccc(-c2nc(-c3ccccn3)c(-c3ccc4c(c3)OCO4)[nH]2)cc1 |  |  |  | inhibition [1]: 99%; inhibition [2]: 99%
CCOC(=O)C1=C(C)NC2=C(C(=O)CC(C)(C)C2)C1c1ccc(-c2ccccc2)cc1 (racemic) [listing 1 of 2 here] |  |  |  | IC50 (TGF-beta receptor type-2): 850 nM
CCOC(=O)C1=C(C)NC2=C(C(=O)CC(C)(C)C2)C1c1ccc(-c2ccccc2)cc1 (racemic) [listing 2 of 2 here] | 51% |  |  | 
COC(=O)C1=C(C)NC2=C(C(=O)CC(C)(C)C2)C1c1cccc(-c2ccc3[nH]ccc3c2)c1 (racemic) | 24% |  |  | 
CCCC1CC(=O)C2=C(C1)NC(C)=C(C(=O)OC)C2c1ccc(-c2ccccc2)cc1 (single isomer, unassigned; (+)) [listing 1 of 2 here] |  | 58% |  | 
CCCC1CC(=O)C2=C(C1)NC(C)=C(C(=O)OC)C2c1ccc(-c2ccccc2)cc1 (single isomer, unassigned; (+)) [listing 2 of 2 here] |  |  | Active | Activity (CGR8 [4]): Active
COC(=O)C1=C(C)NC2=C(C(=O)CC(C)(C)C2)C1c1cccc(-c2ccc3[nH]ccc3c2)c1 (single isomer, unassigned; (+)) | 55% |  | Active | 
CCCC1CC(=O)C2=C(C1)NC(C)=C(C(=O)OC)C2c1ccc(-c2ccccc2)cc1 (single isomer, unassigned; (-)) [listing 1 of 2 here] |  | 85% |  | 
CCCC1CC(=O)C2=C(C1)NC(C)=C(C(=O)OC)C2c1ccc(-c2ccccc2)cc1 (single isomer, unassigned; (-)) [listing 2 of 2 here] |  |  | Active | Activity (CGR8 [4]): inactive
COC(=O)C1=C(C)NC2=C(C(=O)CC(C)(C)C2)C1c1cccc(-c2ccc3[nH]ccc3c2)c1 (single isomer, unassigned; (-)) | 68% |  |  | 
CCOC(=O)C1=C(C)NC2=C(C(=O)CC(C)(C)C2)C1c1ccc(-c2ccccc2)cc1 (stereo in doubt; (+)1) [listing 1 of 2 here] |  | 44% |  | IC50 (TGF-beta receptor type-2): 460 nM
CCOC(=O)C1=C(C)NC2=C(C(=O)CC(C)(C)C2)C1c1ccc(-c2ccccc2)cc1 (stereo in doubt; (+)1) [listing 2 of 2 here] | 49% |  | Active | inhibition (CGR8 [5]): Dose-dependent effect; Activity (CGR8 [6]): Active; Activity (CGR8 [7]): Active
CCOC(=O)C1=C(C)NC2=C(C(=O)CC(C)(C)C2)C1c1ccc(-c2ccccc2)cc1 (stereo in doubt; (-)1) [listing 1 of 2 here] |  | 87% |  | IC50 (TGF-beta receptor type-2): 6900 nM
CCOC(=O)C1=C(C)NC2=C(C(=O)CC(C)(C)C2)C1c1ccc(-c2ccccc2)cc1 (stereo in doubt; (-)1) [listing 2 of 2 here] | 41% |  | Active | Activity (CGR8 [7]): Active
COC(=O)C1=C(C)NC(C)=C(C(=O)OC)C1c1ccccc1[N+](=O)[O-] [NIFEDIPINE] |  | 66% |  | 
